Measurements reported in ChEMBL document CHEMBL1130179, “DNA gyrase inhibitory and antimicrobial activities of some diphenic acid monohydroxamides” (J Med Chem, 1997).
In brackets after ≈: the same amount, converted by molar mass. Peptide text beside a SMILES is read from it.

Tests used:
[1] = test system: Escherichia coli; experiment: Minimum inhibitory concentration of compound against KL-16 Escherichia coli strain; type: functional
Method in brief: (§1)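 Broth microdilution in Mueller Hinton broth for Gram-negatives, 2-fold series 0.015–1000 µg/mL, inoculum about 5 × 10^5 CFU/mL. Incubated overnight at 35 °C; MIC = lowest well with no visible growth. Some tests included polymyxin B nonapeptide at a level with no antibacterial activity of its own, compared with PMBN-free controls.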

[2] = test system: Staphylococcus epidermidis; experiment: Minimum inhibitory concentration of compound against OC2603 Staphylococcus epidermidis strain; type: functional
Method in brief: (§2)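 Broth microdilution in Luria broth for Gram-positives, 2-fold series 0.015–1000 µg/mL, inoculum about 5 × 10^5 CFU/mL. Incubated overnight at 35 °C; MIC = lowest well concentration with no visible growth.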

[3] = test system: Escherichia coli; experiment: Minimum inhibitory concentration of compound against Escherichia coli; type: functional; method in brief: as §1
[4] = test system: Staphylococcus aureus; experiment: Minimum inhibitory concentration of compound against OC6538 Staphylococcus aureus strain; type: functional; method in brief: as §2
[5] = test system: Escherichia coli; experiment: Minimum inhibitory concentration of compound against Escherichia coli KL-16 strain; type: functional; method in brief: as §1
[6] = test system: DNA gyrase (Escherichia coli); experiment: Inhibition of cleavable complex ability of DNA gyrase in Escherichia coli

Row | Structure (SMILES) | MIC [1] [µg/mL] | MIC [2] [µg/mL] | MIC [3] [µg/mL] | MIC [4] [µg/mL] | MIC [5] [µg/mL] | CC50 [6] [µg/mL]
1 | COc1cc(C(C)N(O)C(=O)c2ccccc2-c2ccccc2C(=O)O)cc(OC)c1OC (stereo not drawn) | > 1000 | 1000 (≈ 2210 µM) | > 1000 | 1000 (≈ 2210 µM) |  | 
2 | CC(c1ccc2oc(-c3ccccc3)cc2c1)N(O)C(=O)c1ccccc1-c1ccccc1C(=O)O (stereo not drawn) | > 1000 | 15.6 (≈ 32.7 µM) | > 1000 | 15.6 (≈ 32.7 µM) |  | 62.5 (≈ 131 µM)
3 | CC(c1ccc2c(c1)Nc1ccccc1S2)N(O)C(=O)c1ccccc1-c1ccccc1C(=O)O (stereo not drawn) | > 1000 | 62.5 (≈ 130 µM) | > 1000 | 62.5 (≈ 130 µM) |  | 750 (≈ 1550 µM)
4 | CCn1cc(C(=O)O)c(=O)c2ccc(C)nc21 [NALIDIXIC ACID] | 8 (≈ 34.4 µM) | 250 (≈ 1080 µM) | 1 (≈ 4.31 µM) | 500 (≈ 2150 µM) |  | 

The next lines start with results.

Row | MIC [1] [µg/mL] | MIC [2] [µg/mL] | MIC [3] [µg/mL] | MIC [4] [µg/mL] | MIC [5] [µg/mL] | Structure (SMILES) | CC50 [6] [µg/mL]
5 | > 1000 | 500 (≈ 959 µM) | > 1000 | 500 (≈ 959 µM) |  | CC(c1ccc(N2CCN(c3ccccc3)CC2)cc1)N(O)C(=O)c1ccccc1-c1ccccc1C(=O)O (stereo not drawn) | 
6 | > 1000 | 1000 (≈ 2770 µM) | 1000 (≈ 2770 µM) | 1000 (≈ 2770 µM) |  | CC(c1ccccc1)N(O)C(=O)c1ccccc1-c1ccccc1C(=O)O (stereo not drawn) | 
7 |  |  | 500 (≈ 519 µM) |  | > 500 | CC(C)C[C@@H]1NC(=O)[C@@H](Cc2ccccc2)NC(=O)[C@H](CCN)NC(=O)[C@@H](NC(=O)[C@H](CCN)NC(=O)[C@@H](N)[C@@H](C)O)CCNC(=O)[C@H]([C@@H](C)O)NC(=O)[C@H](CCN)NC(=O)[C@H](CCN)NC1=O (HELM PEPTIDE1{T.[Dab].[Dab].[Dab].[dF].L.[Dab].[Dab].T}$PEPTIDE1,PEPTIDE1,3:R3-9:R2$$$V2.0) | 
8 | > 1000 | 31.2 (≈ 67.7 µM) | 31.2 (≈ 67.6 µM) | 31.2 (≈ 67.7 µM) |  | CC(c1ccc2c(ccc3ccccc32)c1)N(O)C(=O)c1ccccc1-c1ccccc1C(=O)O (stereo not drawn) | 97.7 (≈ 212 µM)
